Active and inactive are the calls of the source. No cut-off for these calls is given here.
Legend:
MT4 [1] = experiment: Antiviral activity against HIV2 assessed as inhibition of HIV2-induced cytopathicity in MT4 cells; assay type: functional, cell-based
How it was run: (§1)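 CEM and MT-4 cell cultures infected with HIV-1 or HIV-2, with compounds diluted into culture medium from DMSO stocks. Antiviral activity is read at day 4 post-infection and reported as EC50.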

MT4 [2] = experiment: Antiproliferative activity against human MT4 cell line; assay type: functional
How it was run: (§2)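 Cytostatic assay: compounds made up as DMSO stocks and diluted in culture medium. CC50 is the concentration that inhibits MT-4 or CEM cell proliferation by 50%.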

Dipeptidyl peptidase 4 [3] = biological target: T1, Dipeptidyl peptidase 4 (Homo sapiens, UniProt P27487); experiment: Conversion of prodrug to parent drug NAP-TSAO-T catalyzed by CD26 after 4 hrs; assay type: ADME; design: concentration or dose not given beside the values
T1 sequence (P27487 whole entry): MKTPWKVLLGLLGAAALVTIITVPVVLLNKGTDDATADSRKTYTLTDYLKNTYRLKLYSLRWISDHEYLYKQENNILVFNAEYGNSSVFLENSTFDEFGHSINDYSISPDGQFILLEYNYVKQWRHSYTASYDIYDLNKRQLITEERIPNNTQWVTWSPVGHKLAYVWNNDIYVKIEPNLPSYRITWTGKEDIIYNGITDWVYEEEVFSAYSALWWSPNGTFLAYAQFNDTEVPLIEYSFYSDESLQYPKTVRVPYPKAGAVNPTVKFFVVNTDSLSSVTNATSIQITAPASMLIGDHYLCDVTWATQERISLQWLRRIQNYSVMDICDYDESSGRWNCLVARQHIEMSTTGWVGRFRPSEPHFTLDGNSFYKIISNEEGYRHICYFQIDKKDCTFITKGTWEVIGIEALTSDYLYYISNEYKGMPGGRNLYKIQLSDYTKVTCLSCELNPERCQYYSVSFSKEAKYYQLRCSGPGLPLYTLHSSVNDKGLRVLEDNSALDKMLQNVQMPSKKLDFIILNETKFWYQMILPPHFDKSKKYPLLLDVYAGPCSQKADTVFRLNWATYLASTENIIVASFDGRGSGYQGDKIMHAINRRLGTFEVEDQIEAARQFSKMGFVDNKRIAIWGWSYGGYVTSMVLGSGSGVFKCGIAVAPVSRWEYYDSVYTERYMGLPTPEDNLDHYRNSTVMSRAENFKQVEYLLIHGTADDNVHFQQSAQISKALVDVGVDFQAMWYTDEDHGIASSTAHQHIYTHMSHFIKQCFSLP

MT4 [4] = experiment: Antiviral activity against HIV1 assessed as inhibition of HIV1-induced cytopathicity in MT4 cells; assay type: functional, cell-based; details: Homo sapiens; how it was run: as §1
CCRF-CEM [5] = experiment: Antiproliferative activity against human CEM cell line; assay type: functional; how it was run: as §2
Dipeptidyl peptidase 4 [6] = biological target: T1, Dipeptidyl peptidase 4; experiment: Conversion of prodrug to parent drug NAP-TSAO-T catalyzed by CD26 after 1 hr; assay type: ADME; design: concentration or dose not given beside the values
Dipeptidyl peptidase 4 [7] = biological target: T1, Dipeptidyl peptidase 4; experiment: Conversion of prodrug to parent drug NAP-TSAO-T catalyzed by CD26 after 24 hrs; assay type: ADME; design: concentration or dose not given beside the values
CCRF-CEM [8] = experiment: Antiviral activity against HIV2 assessed as inhibition of HIV2-induced cytopathicity in CEM cells; assay type: functional, cell-based; how it was run: as §1
[9] = biological target: Human immunodeficiency virus type 1 reverse transcriptase (Human immunodeficiency virus 1, UniProt Q72547); experiment: Inhibition of recombinant HIV1 reverse transcriptase
CCRF-CEM [10] = experiment: Antiviral activity against HIV1 assessed as inhibition of HIV1-induced cytopathicity in CEM cells; assay type: functional, cell-based; details: Homo sapiens; how it was run: as §1

| Compound | Activity (MT4 [1]) | CC50 (MT4 [2]) [µM] | Activity (Dipeptidyl peptidase 4 [3]) [%] | EC50 (MT4 [4]) [µM] | CC50 (CCRF-CEM [5]) [µM] | Activity (Dipeptidyl peptidase 4 [6]) [%] | Activity (Dipeptidyl peptidase 4 [7]) [%] | Activity (CCRF-CEM [8]) | IC50 [9] [µM] | EC50 (CCRF-CEM [10]) [µM] |
| --- | --- | --- | --- | --- | --- | --- | --- | --- | --- | --- |
| Cc1cn(C2OC(CO[Si](C)(C)C(C)(C)C)C3(OS(=O)(=O)C=C3N)C2O[Si](C)(C)C(C)(C)C)c(=O)n(CCCNC(=O)[C@@H]2CCCN2C(=O)[C@@H](N)Cc2ccc(O)cc2)c1=O (some centres undefined) | inactive | 11 | 66 | 0.14 | 10 | 43 | 79 | inactive | 8.1 | 0.15 |
| Cc1cn(C2OC(CO[Si](C)(C)C(C)(C)C)C3(OS(=O)(=O)C=C3N)C2O[Si](C)(C)C(C)(C)C)c(=O)n(CCCNC(=O)[C@@H]2C[C@@H](OCc3ccccc3)CN2C(=O)[C@@H](N)C(C)C)c1=O (some centres undefined) | inactive | 2 | 0 | 0.27 | 2.1 |  | 0 | inactive | 28 | 0.09 |
| Cc1cn([C@@H]2O[C@H](CO[Si](C)(C)C(C)(C)C)[C@@]3(OS(=O)(=O)C=C3N)[C@H]2O[Si](C)(C)C(C)(C)C)c(=O)n(CCCN)c1=O | inactive | 14 |  | 0.52 | 12 |  |  | inactive |  | 0.14 |
| Cc1cn(C2OC(CO[Si](C)(C)C(C)(C)C)C3(OS(=O)(=O)C=C3N)C2O[Si](C)(C)C(C)(C)C)c(=O)n(CCCNC(=O)CNC(=O)[C@@H](N)C(C)C)c1=O (some centres undefined) | inactive | 9.9 | 0 | 0.14 | 10 | 0 | 0 | inactive | 3.8 | 0.05 |
| Cc1cn(C2OC(CO[Si](C)(C)C(C)(C)C)C3(OS(=O)(=O)C=C3N)C2O[Si](C)(C)C(C)(C)C)c(=O)n(CCCNC(=O)[C@@H]2CCCN2C(=O)[C@@H](N)CCC(=O)O)c1=O (some centres undefined) | inactive | 64 | 48 | 0.49 | 30 |  | 92 | inactive |  | 0.26 |
| Cc1cn(C2OC(CO[Si](C)(C)C(C)(C)C)C3(OS(=O)(=O)C=C3N)C2O[Si](C)(C)C(C)(C)C)c(=O)n(CCCNC(=O)[C@@H]2CCCN2C(=O)[C@@H](N)Cc2ccccc2)c1=O (some centres undefined) | inactive | 19 | 37 | 0.2 | 14 |  | 58 | inactive |  | 0.1 |
| Cc1cn(C2OC(CO[Si](C)(C)C(C)(C)C)C3(OS(=O)(=O)C=C3N)C2O[Si](C)(C)C(C)(C)C)c(=O)n(CCCNC(=O)[C@@H]2CCCN2C(=O)CN)c1=O (some centres undefined) | inactive | 13 | 20 | 0.39 | 51 | 5 | 58 | inactive | 13 | 0.2 |
| Cc1cn(C2OC(CO[Si](C)(C)C(C)(C)C)C3(OS(=O)(=O)C=C3N)C2O[Si](C)(C)C(C)(C)C)c(=O)n(CCCNC(=O)[C@@H]2C[C@@H](O)CN2C(=O)[C@@H](N)C(C)C)c1=O (some centres undefined) | inactive | 10 | 18 | 0.41 | 15 | 4.1 | 43 | inactive | 16 | 0.4 |
| Cc1cn(C2OC(CO[Si](C)(C)C(C)(C)C)C3(OS(=O)(=O)C=C3N)C2O[Si](C)(C)C(C)(C)C)c(=O)n(CCCNC(=O)[C@H](C)NC(=O)[C@@H](N)C(C)C)c1=O (some centres undefined) | inactive | 22 | 6.5 | 0.23 | 11 | 0 | 35 | inactive | 5.4 | 0.08 |
| Cc1cn(C2OC(CO[Si](C)(C)C(C)(C)C)C3(OS(=O)(=O)C=C3N)C2O[Si](C)(C)C(C)(C)C)c(=O)n(CCCNC(=O)[C@H](CC(C)C)NC(=O)[C@@H](N)C(C)C)c1=O (some centres undefined) | inactive | 13 | 0 | 0.21 | 11 | 0 | 0 | inactive | 4.6 | 0.19 |
| Cc1cn(C2OC(CO[Si](C)(C)C(C)(C)C)C3(OS(=O)(=O)C=C3N)C2O[Si](C)(C)C(C)(C)C)c(=O)n(CCCNC(=O)[C@@H]2CCCN2C(=O)[C@@H](N)CC(=O)O)c1=O (some centres undefined) | inactive | 69 | 7.9 | 1.2 | ≥ 125 |  | 30 | inactive | 7.2 | 1.1 |
| Cc1cn(C2OC(CO[Si](C)(C)C(C)(C)C)C3(OS(=O)(=O)C=C3N)C2O[Si](C)(C)C(C)(C)C)c(=O)n(CCCNC(=O)[C@H](Cc2ccccc2)NC(=O)[C@@H](N)C(C)C)c1=O (some centres undefined) | inactive | 14 | 0 | 0.26 | 10 | 0 | 0 | inactive | 6.8 | 0.09 |
| Cc1cn(C2OC(CO[Si](C)(C)C(C)(C)C)C3(OS(=O)(=O)C=C3N)C2O[Si](C)(C)C(C)(C)C)c(=O)n(CCCNC(=O)[C@@H](NC(=O)[C@@H]2CCCN2C(=O)[C@@H](N)C(C)C)C(C)C)c1=O (some centres undefined) | inactive | 11 |  | 0.22 | 11 |  |  | inactive | 4.4 | 0.07 |
| Cc1cn(C2OC(CO[Si](C)(C)C(C)(C)C)C3(OS(=O)(=O)C=C3N)C2O[Si](C)(C)C(C)(C)C)c(=O)n(CCCNC(=O)[C@@H](N)C(C)C)c1=O (some centres undefined) | inactive | 8.2 |  | 0.3 | 9.6 |  |  | inactive | 6.7 | 0.06 |
| Cc1cn(C2OC(CO[Si](C)(C)C(C)(C)C)C3(OS(=O)(=O)C=C3N)C2O[Si](C)(C)C(C)(C)C)c(=O)n(CCCNC(=O)[C@@H]2CCCN2C(=O)[C@@H](N)CCCCN)c1=O (some centres undefined) | inactive | 87 | 85 |  | 47 |  | 99 | inactive | 4.7 | 0.16 |
| Cc1cn(C2OC(CO[Si](C)(C)C(C)(C)C)C3(OS(=O)(=O)C=C3N)C2O[Si](C)(C)C(C)(C)C)c(=O)n(CCCNC(=O)[C@@H]2CCCN2C(=O)[C@@H](N)CC(N)=O)c1=O (some centres undefined) | inactive | 22 | 27 | 0.59 | 25 |  | 73 | inactive | 4 | 0.37 |
| Cc1cn(C2OC(CO[Si](C)(C)C(C)(C)C)C3(OS(=O)(=O)C=C3N)C2O[Si](C)(C)C(C)(C)C)c(=O)n(CCCNC(=O)[C@@H]2CCCN2C(=O)[C@H](C)N)c1=O (some centres undefined) | inactive | 20 | 81 | 0.3 | 19 |  | 88 | inactive |  | 0.42 |
